Source: PMC10209927 (Russian Journal of General Chemistry, 2023)

Key:
[1] = molecular target: T1, aldehyde reductase (ALR1) (Homo sapiens, UniProt P14550); test: In vitro aldehyde reductase; format: biochemical
T1 sequence (P14550 1-325): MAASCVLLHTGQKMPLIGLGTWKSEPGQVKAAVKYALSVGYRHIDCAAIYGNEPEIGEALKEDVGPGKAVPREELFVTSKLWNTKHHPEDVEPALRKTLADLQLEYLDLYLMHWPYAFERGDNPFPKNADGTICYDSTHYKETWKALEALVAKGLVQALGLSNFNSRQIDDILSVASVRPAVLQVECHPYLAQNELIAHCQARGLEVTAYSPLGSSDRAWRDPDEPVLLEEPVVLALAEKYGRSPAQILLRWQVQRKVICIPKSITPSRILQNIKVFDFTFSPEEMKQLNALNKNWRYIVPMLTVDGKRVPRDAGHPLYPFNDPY
Method in brief: (§1)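 Enzymes isolated and purified by earlier reported methods, ALR1 at 2.19 μg/well and ALR2 at 1.85 μg/well. Test compound (20 µL of 1 mM solution) was preincubated with the enzyme in 100 mM KH2PO4, pH 6.2, at 37°C for 10 min. Then substrate (50 mM as added) and NADPH (0.5 mM as added) were introduced. OD340 was read after 30 min. % inhibition = 100 − (A test/A control × 100). IC50 ± SEM was determined for compounds with >50% inhibition.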

[2] = molecular target: aldose reductase (ALR2) (Homo sapiens, UniProt P15121); test: In vitro aldose reductase; format: biochemical
Method in brief: as §1

IC50 [1]	IC50 [2]	Compound
90 ± 0.56 µM	28 ± 1.23 µM	O=C1N=C(Nc2ccccc2)S/C1=C\c1ccccc1OCc1cn(Cc2cccc(Cl)c2)nn1 [Compound 9b, (Z)-5-(2-{[1-(3-Chlorobenzyl)-1H-1,2,3-triazol-4-yl]methoxy}benzylidene)-2-(phenylamino)thiazol-4(5H)-one]
–	10 ± 1.56 µM	O=C1N=C(Nc2ccccc2)S/C1=C\c1ccccc1OCc1cn(Cc2ccc(Cl)cc2)nn1 [Compound 9c, (Z)-5-(2-{[1-(4-Chlorobenzyl)-1H-1,2,3-triazol-4-yl]methoxy}benzylidene)-2-(phenylamino)thiazol-4(5H)-one]
